{"source": "PubChem BioAssay AID623967", "about": "(Broad Institute, 2012)", "key": {"[1]": {"assay": "C. glabrata growth inhibition on glucose, dose response, glucose medium, OD600, powder samples, set 3 (AID 623967)", "settings": "Candida glabrata growth in glucose medium, OD600, 48 h; at 3 µM (top of the series)", "how_it_was_run": "(§1)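 material = Candida glabrata cells | medium = CSM-glucose medium | dosing = test compounds delivered into wells by pin transfer | incubation = 48 h growth exposure at 30 °C, static, humidified | detection = optical density at 600 nm | measure = fungal growth inhibition as decrease in OD600 signal | controls = amphotericin B at 10 µM as positive control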"}, "[2]": {"test_system": "Candida glabrata growth in glucose medium, OD600, 48 h", "assay": "C. glabrata growth inhibition on glucose, dose response, glucose medium, OD600, powder samples, set 3 (AID 623967)", "how_it_was_run": "as §1"}}, "note": "“And” between values parts separate entries of the source, which are not always exact repeats. Identical values can stand only once. The source made the active and inactive calls.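 The calls were made as follows: active = compounds whose fitted dose for half their peak growth loss is at most twice the top usable dose; inconclusive = flat curve with moderate growth loss, or a poor fit; inactive = the rest.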", "data": [{"molecule": "CCOC(=O)N1C(=O)C2(CCCCC2)N(c2ccccc2)C1=S", "values": [{"measurement": "activity change, negative = inhibition", "setting": "[1]", "value": "-11.4% (inactive)"}]}, {"molecule": "CC1/C=C/C=C\\C=C\\C=C\\C=C\\C=C\\C=C\\C(O[C@H]2OC(C)C(O)C(N)C2O)CC2OC(O)(CC(O)CC(O)C(O)CCC(O)CC(O)CC(=O)OC(C)C(C)C1O)CC(O)C2C(=O)O", "note": "(stereo partly drawn)", "values": [{"measurement": "AC50", "setting": "[2]", "value": 1220, "unit": "nM"}]}, {"molecule": "C/C=C/[C@@H]1[C@H]2C[C@@H](C)CC[C@@H]2C(C)=C[C@H]1C(=O)c1c(O)c(-c2ccc(O)cc2)c[nH]c1=O", "values": [{"measurement": "activity change, negative = inhibition", "setting": "[1]", "value": "-1.31% (inactive)"}]}, {"molecule": "CCOC(=O)N1C(=O)C2(CCCCC2)N(c2ccc(C#N)cc2)C1=S", "values": [{"measurement": "activity change, negative = inhibition", "setting": "[1]", "value": "-6.49% (inactive)"}]}, {"molecule": "CCOC(=O)N1C(=O)C2(CCCCC2)N(c2ccc(C)cc2)C1=S", "values": [{"measurement": "activity change, negative = inhibition", "setting": "[1]", "value": "-11.3% (inactive) and -13.1% (inactive)"}]}, {"molecule": "CCOC(=O)N1C(=O)C2(CCCCC2)N(c2ccc(F)cc2)C1=S", "values": [{"measurement": "activity change, negative = inhibition", "setting": "[1]", "value": "-12.7% (inactive)"}]}, {"molecule": "CCOC(=O)N1C(=O)C2(CCCCC2)N(c2ccc(Cl)cc2)C1=S", "values": [{"measurement": "activity change, negative = inhibition", "setting": "[1]", "value": "-9.79% (inactive)"}]}, {"molecule": "CCOC(=O)N1C(=O)C2(CCCCC2)N(c2cccc(C)c2)C1=S", "values": [{"measurement": "activity change, negative = inhibition", "setting": "[1]", "value": "-8.41% (inactive)"}]}]}
